# hERG protect: hERG (human) protection from proarrhythmic block | CHO-hERG, FluxOR thallium flux, dofetilide IC70 present | activation (rescue from dofetilide block), less the hit threshold, % at 10 µM | 310,000 tested, 0.51% active | AID 1511;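 active = activation above the mean of controls blocked by dofetilide plus 5 SD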;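 also: thallium influx through hERG after potassium depolarization seen as dye fluorescence rise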
# KCNK3 inh: human KCNK3 channel inhibition, primary screen. CHO-KCNK3 thallium flux, FluxOR fluorescence; stronger effect = lower value. B-score at 10 µM. 340,000 tested, 0.84% active;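 active = B-score under library mean minus 4 SD, starting fluorescence ratio at most library mean plus 5 SD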;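 also: more negative B-score means stronger inhibition of thallium flux through KCNK3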
# KCNK9 inh: blocks the human KCNK9 two-pore domain potassium channel | Q9NPC2 | HEK293 KCNK9, FluxOR thallium flux fluorescence; stronger effect = lower value | B-score at 10 µM | 310,000 tested, 1.2% active | AID 488922;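 active = ratio B-score over 3 SD below the library mean, with starting fluorescence within 5 SD of its mean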;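 also: negative B-score means less thallium flux so channel inhibition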
# Target sequence (Q9NPC2 whole entry, looked up, the tested form may be a part): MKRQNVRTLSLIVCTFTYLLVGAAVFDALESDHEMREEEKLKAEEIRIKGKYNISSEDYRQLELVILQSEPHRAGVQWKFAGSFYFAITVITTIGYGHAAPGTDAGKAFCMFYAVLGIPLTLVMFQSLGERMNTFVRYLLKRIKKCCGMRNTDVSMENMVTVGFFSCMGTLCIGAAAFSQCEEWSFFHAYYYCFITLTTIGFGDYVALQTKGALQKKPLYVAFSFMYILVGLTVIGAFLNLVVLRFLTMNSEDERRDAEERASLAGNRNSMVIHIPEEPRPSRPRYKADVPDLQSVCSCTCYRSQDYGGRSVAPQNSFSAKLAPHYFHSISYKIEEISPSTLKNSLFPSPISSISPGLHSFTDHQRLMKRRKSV
# KCNQ1 act: potentiates or activates the human KCNQ1 potassium channel; P51787; CHO-K1 KCNQ1, thallium flux FluxOR fluorescence; stronger effect = higher value; B-score at 10 µM; 310,000 tested, 0.35% active;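 active = fluorescence ratio B-score, a plate-corrected score, at least three library SD, with initial intensity B-score within 5 SD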
#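 Medium – assay buffer, equal DMSO in all wells · Material – CHO-K1 cell line with stable KCNQ1 potassium channel expression · Signal – kinetic FluxOR thallium fluorescence, 10-s 1-Hz baseline, 110-s post-stimulus read · Compound – single concentration per compound, DMSO matched to controls · Schedule – 37 °C overnight plating, 90-min dark dye load, 20-min compound pretreatment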
# KCNQ1 block: human KCNQ1 channel inhibition; P51787; CHO-K1 KCNQ1, FluxOR thallium flux fluorescence; stronger effect = higher value; B-score at 10 µM; 310,000 tested, 1.3% active; AID 2642;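 active = compounds whose thallium flux B-score, printed positive for inhibition, exceeds three library SD while starting fluorescence stays within three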;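 also: channel opened by potassium depolarization with thallium stimulus after 20 min compound exposure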
# An asterisk follows results filed as active; i = inactive; / = no result shown. Most compounds without a hit are left out; they make up all but 3.1% or so of the library.
SMILES,hERG protect,KCNK3 inh,KCNK9 inh,KCNQ1 act,KCNQ1 block
COc1ccc(Cl)cc1C(=O)NCCN(C)C,6.8*,i,i,i,i
Cc1cc(C)n(CC(=O)N2c3ccccc3Sc3ccc(C(F)(F)F)cc32)n1,-11,i,i,i,i
CCOc1cc(NC(=S)N2CCC(C(N)=O)CC2)c(C(=O)OC)cc1OCC,11*,i,i,i,i
COc1ccc(C(=O)C2CCCN(Cc3cc(C)c(O)c(C)c3)C2)c(OC)c1 (configuration not stated),-6,i,i,i,i
Cc1nnc(NC(=O)c2sc3nc(-c4cccs4)cc(C(F)(F)F)c3c2N)s1,-19,i,i,i,6*
O=[N+]([O-])c1cc(C=Nc2cccc3c(O)cccc23)ccc1Cl,-8,/,i,i,7*
CCNC(=S)N/N=C1\CCCCc2ccccc21,1,i,i,i,i
COc1ccc2oc(C(=O)OCC(=O)N(C)CC(=O)Nc3ccc(F)cc3)c(C)c2c1,-8,i,i,i,i
CCOc1cc(C(=S)N2CCOCC2)ccc1OC(=O)c1ccc(C)cc1,-9,i,i,i,i
COc1ccc(OCC(=O)OCC(=O)NCC2CCCCC2)cc1,/,i,/,/,/
COc1ccc(NC(=O)CC2C(=O)N(C)C(=S)N2Cc2ccncc2)cc1 (configuration not stated),0,i,i,i,i
CN(C)c1ccc(/C=C/C(O)=C2/C(=O)N(C)C3(C)CC2c2ccccc2O3)cc1 (configuration not stated),-17,/,i,i,7*
CCc1n[nH]c(=S)n1/N=C/c1cc(OC)cc([N+](=O)[O-])c1O,-4,i,i,i,i
CCCCN(C)C(=O)CCCCn1c(=O)[nH]c2cc(OCC)c(OCC)cc2c1=O,48*,i,i,i,i
CCOc1ccc(Br)cc1S(=O)(=O)Nc1ccc(NC(=O)c2ccccc2C)cc1,-11,i,-7.4*,i,i
CCC(C)NC(=O)c1cn(CC)c2cc(N3CCN(C(=O)c4ccco4)CC3)c(F)cc2c1=O (configuration not stated),-12,i,i,i,i
CCOc1cc(C(=O)NC)cc(OCC)c1OCC,9.7*,i,i,i,i
Cc1ccc2nc(C)c(CN3CCN(c4ccc([N+](=O)[O-])cc4Cl)CC3)n2c1,-17,i,i,i,9*
COc1ccc(OC)c(NC(=O)c2c(NC(=O)c3ccco3)sc3c2CCC3)c1,-9,/,-7.5*,i,i
CN(C)C(=O)CN1CCN(C(=O)CCl)CC1,5.1*,i,i,i,i
C=CCN(c1ccccc1)S(=O)(=O)c1cccc(C(=O)NCC(c2cccs2)N2CCOCC2)c1 (configuration not stated),-15,i,i,i,i
CCN(CC)C(=S)NC(=O)c1ccc(Cl)cc1Cl,13*,i,i,17*,i
COc1ccc(Br)cc1/C=N/NC(=O)c1ccc(OC)c(OC)c1,-5,i,i,i,i
COc1ccc(C(=O)c2sc(Nc3ccccc3)c(C(=O)Nc3ccc(OC)c(OC)c3)c2N)cc1,-16,i,i,i,7*
CCOC(=O)C1CCCN(c2c(C(=O)c3ccccc3)cnc3ccc(OC)cc23)C1 (configuration not stated),-20,i,i,i,6*
SMILES,hERG protect,KCNK3 inh,KCNK9 inh,KCNQ1 act,KCNQ1 block
CCCOc1ccc(C(=O)NNC(=S)NC(C)=O)cc1,-19,i,i,i,i
CCCOc1ccc(C(=O)NNC(=S)NC(=O)c2ccccc2[N+](=O)[O-])cc1,-16,i,i,i,i
CC1CCC(NC(=O)CN2C(=O)NC3(CCCCCC3)C2=O)CC1 (configuration not stated),/,i,/,/,/
CCOC(=O)Cc1c[nH]c2ccc([N+](=O)[O-])cc12,/,i,/,/,/
CC(=O)N1CCc2cc(S(=O)(=O)N3c4ccccc4CC3C)ccc21 (configuration not stated),5.4*,i,i,i,i
O=C1CC(N(CCc2ccccc2)C(=S)Nc2ccccc2)C(=O)N1c1ccc(Br)cc1 (configuration not stated),-4,i,i,i,6*
Nc1nonc1-n1nnc(C(=O)N/N=C/c2ccccc2F)c1CN1CCc2ccccc21,-3,i,i,i,i
CCc1nc(SCC(=O)Nc2cc(C)ccc2OC)c2c(C)c(C)sc2n1,-11,i,-7.7*,i,i
CC(C)(C)NC(=O)COc1ccc(-c2ccccc2)cc1,-18,i,-7.7*,i,i
CCOc1ccc(N(C)S(=O)(=O)c2ccc(-c3cc(C)no3)s2)cc1,-6,i,i,i,i
O=C(NCc1ccc(S(=O)(=O)Nc2ccccc2Cl)s1)c1ccccc1,-11,i,i,i,i
CCN(Cc1ccccc1)C(=S)NC(=O)c1ccccc1Br,22*,i,i,43*,i
O=C(C1=C[C@H](c2csc3ccccc23)C[C@H](OCc2ccc(CO)cc2)O1)N1CCCCCCC1,-1,/,i,i,i
CCOC(=O)c1cnc(SC)nc1Sc1ccccc1Cl,-10,i,i,i,6*
CC(=O)N/C(=C\c1ccccc1)C(=O)OCC(=O)Nc1cc(S(=O)(=O)N(C)C)ccc1C,-16,i,i,i,i
Cc1ccsc1CN(C(=O)c1ccccc1)C1CCS(=O)(=O)C1 (configuration not stated),-8,i,i,i,i
COc1ccc2ccccc2c1/C=N\n1c(C)cc(C)c(C(N)=O)c1=O,-1,i,i,i,i
O=C(CSc1ccccc1)Nc1ccc(N2CCOCC2)c(F)c1,-13,i,i,i,i
Cc1cc(C)c2nc(NC(=O)c3cc(C)on3)sc2c1,-1,i,i,24*,i
O=C(Nc1ccc(Cl)c([N+](=O)[O-])c1)Nc1nc2ccccc2s1,-9,/,i,i,9*
O=C(COC(=O)c1cc(-c2cccs2)nn1-c1ccccc1)Nc1cccc([N+](=O)[O-])c1,-8,i,-6.8*,i,i
COc1ccc(-c2noc(CSc3nc4ccccc4c(=O)n3-c3ccc(C)cc3)n2)cc1,-5,i,i,i,i
CCC(C)(C)C1CCC2(CC1)NC(=O)N(CC(=O)N(C)Cc1ccc(OC(F)F)cc1)C2=O (configuration not stated),-12,i,i,i,i
CC(=O)OCCNc1cc(Sc2nc3ccccc3[nH]2)c2nonc2c1[N+](=O)[O-],-33,i,-8.1*,i,7*
CN(c1ccccc1)S(=O)(=O)c1cccc(C(=O)OCC(=O)NCc2ccco2)c1,11*,i,i,i,i

# Bioassay records from PubChem BioAssay.
